Measured values as given in ChEMBL document CHEMBL4414558, “Dehydroabietylamine Ureas and Thioureas as Tyrosyl-DNA Phosphodiesterase 1 Inhibitors That Enhance the Antitumor Effect of Temozolomide on Glioblastoma Cells” (J Nat Prod, 2019).
pIC50: −log10 of the molar value.

Key:
[1] = target: Tyrosyl-DNA phosphodiesterase 1 (Homo sapiens, UniProt Q9NUW8, H493R); test: Inhibition of recombinant TDP1 H493R mutant (unknown origin) using 5'-(5,6 FAM-aac gtc agg gtc ttc c-BHQ1)-3' as substrate measured every 55 secs for 8 mins by fluorescence based assay
Outline: (§1)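 Purified TDP1, either wild-type or the H493R mutant, tested against the fluorogenic substrate. The IC50 is the compound concentration that cuts enzyme activity by 50%.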

[2] = target: Poly [ADP-ribose] polymerase 2 (Homo sapiens) (UniProt Q9UGN5); test: Inhibition of PARP2 (unknown origin) assessed as residual activity at 100 uM relative to control
WI-38 = test: Cytotoxicity activity against human WI38 cells assessed as reduction in cell viability incubated for 72 hrs by MTT assay; format: cell-based; settings: WI-38, 72 h
U-87 MG [3] = test: Cytotoxicity activity against human U87MG cells assessed as reduction in cell viability incubated for 72 hrs by MTT assay; format: cell-based, U-87MG ATCC
[4] = target: Poly [ADP-ribose] polymerase 1 (Homo sapiens) (UniProt P09874); test: Inhibition of PARP1 (unknown origin) assessed as residual activity at 100 uM relative to control
A549 = test: Cytotoxicity activity against human A549 cells assessed as reduction in cell viability incubated for 72 hrs by MTT assay; format: cell-based; settings: A549, 72 h
U-937 = test: Cytotoxicity activity against human U937 cells assessed as reduction in cell viability incubated for 72 hrs by MTT assay; format: cell-based; settings: U-937, 72 h
T98G = test: Cytotoxicity activity against human T98G cells assessed as reduction in cell viability incubated for 72 hrs by MTT assay; format: cell-based
[5] = target: Tyrosyl-DNA phosphodiesterase 1 (Homo sapiens, UniProt Q9NUW8); test: Inhibition of recombinant TDP1 (unknown origin) using 5'-(5,6 FAM-aac gtc agg gtc ttc c-BHQ1)-3' as substrate measured every 55 secs for 8 mins by fluorescence based assay; outline: as §1
[6] = Cytotoxicity activity against human MDA-MB cells assessed as reduction in cell viability incubated for 72 hrs by MTT assay; format: cell-based
SNB-19 [7] = test: Cytotoxicity activity against human SNB19 cells assessed as reduction in cell viability incubated for 72 hrs by MTT assay; format: cell-based; settings: SNB-19, 72 h
MCF7 = test: Cytotoxicity activity against human MCF7 cells assessed as reduction in cell viability incubated for 72 hrs by MTT assay; format: cell-based; settings: MCF7, 72 h
[8] = Cytotoxicity activity against human SK-MEL-8 cells assessed as reduction in cell viability incubated for 72 hrs by MTT assay; format: cell-based
U-87 MG [9] = test: Potentiation of TMZ-induced cytotoxicity against human U87MG cells assessed as combination index at 100 uM incubated for 72 hrs in presence of 2500 uM TMZ by MTT assay; format: functional, U-87MG ATCC
SNB-19 [10] = test: Potentiation of TMZ-induced cytotoxicity against human SNB19 cells assessed as cell viability at 100 uM incubated for 72 hrs in presence of 1250 uM TMZ by MTT assay (Rvb =100%); format: functional
U-87 MG [11] = test: Potentiation of TMZ-induced cytotoxicity against human U87MG cells assessed as cell viability at 100 uM incubated for 72 hrs in presence of 2000 uM TMZ by MTT assay (reference value: 100%); format: functional, U-87MG ATCC
SNB-19 [12] = test: Potentiation of TMZ-induced cytotoxicity against human SNB19 cells assessed as combination index at 75 uM incubated for 72 hrs in presence of 2000 uM TMZ by MTT assay; format: functional
SNB-19 [13] = test: Potentiation of TMZ-induced cytotoxicity against human SNB19 cells assessed as reduction in cell viability at 75 uM incubated for 72 hrs in presence of 2000 uM TMZ by MTT assay relative to TMZ alone; format: functional
U-87 MG [14] = test: Potentiation of TMZ-induced cytotoxicity against human U87MG cells assessed as combination index at 100 uM incubated for 72 hrs in presence of 2000 uM TMZ by MTT assay; format: functional, U-87MG ATCC
U-87 MG [15] = test: Potentiation of TMZ-induced cytotoxicity against human U87MG cells assessed as reduction in cell viability at 100 uM incubated for 72 hrs in presence of 2500 uM TMZ by MTT assay relative to TMZ alone; format: functional, U-87MG ATCC
SNB-19 [16] = test: Potentiation of TMZ-induced cytotoxicity against human SNB19 cells assessed as cell viability at 75 uM incubated for 72 hrs in presence of 2000 uM TMZ by MTT assay (Rvb =100%); format: functional
SNB-19 [17] = test: Potentiation of TMZ-induced cytotoxicity against human SNB19 cells assessed as combination index at 100 uM incubated for 72 hrs in presence of 1250 uM TMZ by MTT assay; format: functional
U-87 MG [18] = test: Potentiation of TMZ-induced cytotoxicity against human U87MG cells assessed as cell viability at 100 uM incubated for 72 hrs in presence of 2500 uM TMZ by MTT assay (reference value: 100%); format: functional, U-87MG ATCC

Poly [ADP-ribose] polymerase 1 (Homo sapiens), sequence (P09874 whole entry): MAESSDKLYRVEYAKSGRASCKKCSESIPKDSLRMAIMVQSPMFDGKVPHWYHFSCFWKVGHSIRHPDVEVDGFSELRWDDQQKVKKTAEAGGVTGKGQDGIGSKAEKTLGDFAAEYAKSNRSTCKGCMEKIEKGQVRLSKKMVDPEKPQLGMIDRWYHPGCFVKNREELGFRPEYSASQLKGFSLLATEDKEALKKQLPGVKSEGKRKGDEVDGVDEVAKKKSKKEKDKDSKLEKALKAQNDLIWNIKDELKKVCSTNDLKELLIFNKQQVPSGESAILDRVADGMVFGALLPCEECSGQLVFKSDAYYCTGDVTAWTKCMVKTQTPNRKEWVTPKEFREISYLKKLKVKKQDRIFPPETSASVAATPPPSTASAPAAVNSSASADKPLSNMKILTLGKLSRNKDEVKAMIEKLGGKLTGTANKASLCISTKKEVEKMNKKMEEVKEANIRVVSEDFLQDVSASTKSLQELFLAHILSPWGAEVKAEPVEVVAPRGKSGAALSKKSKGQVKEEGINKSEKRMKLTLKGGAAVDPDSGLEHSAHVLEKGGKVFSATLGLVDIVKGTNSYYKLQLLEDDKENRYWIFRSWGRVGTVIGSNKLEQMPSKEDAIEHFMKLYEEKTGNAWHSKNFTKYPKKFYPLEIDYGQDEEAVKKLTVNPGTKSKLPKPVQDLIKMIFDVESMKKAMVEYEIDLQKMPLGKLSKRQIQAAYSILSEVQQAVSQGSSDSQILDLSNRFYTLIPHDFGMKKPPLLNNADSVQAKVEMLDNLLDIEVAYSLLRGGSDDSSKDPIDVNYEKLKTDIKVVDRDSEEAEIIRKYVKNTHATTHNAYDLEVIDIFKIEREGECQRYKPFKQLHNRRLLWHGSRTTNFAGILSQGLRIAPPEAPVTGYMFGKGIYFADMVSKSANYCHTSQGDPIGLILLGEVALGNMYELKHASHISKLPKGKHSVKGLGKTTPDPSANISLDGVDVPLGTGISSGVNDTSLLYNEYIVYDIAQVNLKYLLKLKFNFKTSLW
Poly [ADP-ribose] polymerase 2 (Homo sapiens), sequence (Q9UGN5 whole entry): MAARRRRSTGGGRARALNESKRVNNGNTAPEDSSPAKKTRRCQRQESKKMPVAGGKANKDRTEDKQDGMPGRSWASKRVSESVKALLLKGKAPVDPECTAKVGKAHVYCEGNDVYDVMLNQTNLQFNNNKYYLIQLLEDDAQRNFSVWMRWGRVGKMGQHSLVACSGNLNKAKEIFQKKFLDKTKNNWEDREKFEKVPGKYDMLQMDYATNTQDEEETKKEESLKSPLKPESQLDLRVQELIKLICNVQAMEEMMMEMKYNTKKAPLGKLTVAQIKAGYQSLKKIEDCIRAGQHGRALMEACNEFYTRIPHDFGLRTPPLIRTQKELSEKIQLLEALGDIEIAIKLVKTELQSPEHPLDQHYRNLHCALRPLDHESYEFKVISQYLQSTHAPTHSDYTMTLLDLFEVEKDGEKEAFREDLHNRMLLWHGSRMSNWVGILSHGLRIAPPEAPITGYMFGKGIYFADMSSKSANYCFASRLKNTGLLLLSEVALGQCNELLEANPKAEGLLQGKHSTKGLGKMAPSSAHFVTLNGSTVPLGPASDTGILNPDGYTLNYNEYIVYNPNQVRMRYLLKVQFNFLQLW
Tyrosyl-DNA phosphodiesterase 1 (Homo sapiens, UniProt Q9NUW8), sequence (Q9NUW8 whole entry): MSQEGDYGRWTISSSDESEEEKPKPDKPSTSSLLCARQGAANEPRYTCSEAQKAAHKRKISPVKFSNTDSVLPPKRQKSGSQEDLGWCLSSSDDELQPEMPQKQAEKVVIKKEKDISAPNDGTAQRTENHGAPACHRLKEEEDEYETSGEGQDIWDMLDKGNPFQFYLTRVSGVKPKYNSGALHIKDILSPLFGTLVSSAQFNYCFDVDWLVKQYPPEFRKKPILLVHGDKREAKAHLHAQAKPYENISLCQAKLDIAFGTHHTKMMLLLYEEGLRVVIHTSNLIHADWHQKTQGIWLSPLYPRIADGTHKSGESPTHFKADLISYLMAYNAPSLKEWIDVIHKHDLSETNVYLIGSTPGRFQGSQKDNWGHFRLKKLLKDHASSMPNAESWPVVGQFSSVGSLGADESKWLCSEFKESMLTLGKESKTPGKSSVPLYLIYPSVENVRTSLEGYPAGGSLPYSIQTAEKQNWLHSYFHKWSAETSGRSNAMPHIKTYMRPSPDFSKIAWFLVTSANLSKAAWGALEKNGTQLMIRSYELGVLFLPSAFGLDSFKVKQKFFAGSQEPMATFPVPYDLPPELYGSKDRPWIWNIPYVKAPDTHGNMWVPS
Tyrosyl-DNA phosphodiesterase 1 (Homo sapiens, UniProt Q9NUW8, H493R), sequence (Q9NUW8 whole entry H493R): as the sequence (Q9NUW8 whole entry) above, with H493R counted along it

Structure (SMILES)	pIC50 [1]	Activity [2] [%]	pIC50 (WI-38)	pIC50 (U-87 MG [3])	Activity [4] [%]	pIC50 (A549)	pIC50 (U-937)	pIC50 (T98G)	pIC50 [5]	pIC50 [6]	pIC50 (SNB-19 [7])	pIC50 (MCF7)	pIC50 [8]	CI (U-87 MG [9])	Activity (SNB-19 [10]) [%]	Activity (U-87 MG [11]) [%]	CI (SNB-19 [12])	fold change (FC) (SNB-19 [13])	CI (U-87 MG [14])	fold change (FC) (U-87 MG [15])	other results
C=CCNC(=S)NC[C@]1(C)CCC[C@]2(C)c3ccc(C(C)C)cc3CC[C@@H]12	< 4.30	98	4.30	< 4.00	104	4.00	4.65	< 4.00	6.24	< 4.00	> 5.00	5.00	< 4.00	–	–	–	–	–	–	–	–
CCNC(=O)NC[C@]1(C)CCC[C@]2(C)c3ccc(C(C)C)cc3CC[C@@H]12	< 4.30	116	–	< 4.00	100	< 4.00	4.46	< 4.00	5.43	< 4.00	> 5.00	–	< 4.00	–	–	–	–	–	–	–	–
CC(C)c1ccc2c(c1)CC[C@H]1[C@](C)(CNC(=O)NCC3(C)CC(NC(=O)NC[C@]4(C)CCC[C@]5(C)c6ccc(C(C)C)cc6CC[C@@H]45)CC(C)(C)C3)CCC[C@]21C (some centres undefined)	5.27	94	< 4.00	< 4.00	92	< 4.00	< 4.00	< 4.00	7.05	< 4.00	< 4.00	< 4.00	< 4.00	0.77	97.3	109.2	0.34	1.1	1.7	1.1	Activity (SNB-19 [16]): 89%; CI (SNB-19 [17]): 0.97; Activity (U-87 MG [18]): 90.9%
CNC(=S)NC[C@]1(C)CCC[C@]2(C)c3ccc(C(C)C)cc3CC[C@@H]12	< 4.30	114	–	< 4.00	110	4.71	4.77	4.13	5.83	< 4.00	> 5.00	–	< 4.00	–	–	–	–	–	–	–	–
CC(C)c1ccc2c(c1)CC[C@H]1[C@](C)(CNC(=O)NCCCCCCNC(=O)NC[C@]3(C)CCC[C@]4(C)c5ccc(C(C)C)cc5CC[C@@H]34)CCC[C@]21C	5.03	142	< 4.00	< 4.00	99	< 4.00	< 4.00	< 4.00	6.72	< 4.00	< 4.00	< 4.00	< 4.00	0.43	88.9	109.8	0.15	1.4	1.79	1.7	Activity (SNB-19 [16]): 70.3%; CI (SNB-19 [17]): 0.92; Activity (U-87 MG [18]): 59.3%
CC(C)c1ccc2c(c1)CC[C@H]1[C@](C)(CNC(=O)Nc3ccccc3)CCC[C@]21C	4.62	129	< 4.00	< 4.00	106	< 4.00	< 4.00	< 4.00	6.02	< 4.00	4.77	< 4.00	< 4.00	–	–	–	–	–	–	–	–
